Bioassay records: PubChem BioAssay, several laboratories
Compounds with a hit are over-represented: about 0.6% of the library has one in this group of screens.
GSK3A inh = blocks human GSK-3 alpha kinase; ADP-Glo luminescence, 60 min; inhibition, % at 10 µM; actives 0.1% (n = 320,000); P49840;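 active means more than half of replicates show inhibition above 20%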;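 further: GST-tagged GSK-3 alpha with peptide substrate and 25 µM ATP; 0% = DMSO neutral wells and 100% = GW8510 positive control wells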
Target sequence (P49840 whole entry, looked up): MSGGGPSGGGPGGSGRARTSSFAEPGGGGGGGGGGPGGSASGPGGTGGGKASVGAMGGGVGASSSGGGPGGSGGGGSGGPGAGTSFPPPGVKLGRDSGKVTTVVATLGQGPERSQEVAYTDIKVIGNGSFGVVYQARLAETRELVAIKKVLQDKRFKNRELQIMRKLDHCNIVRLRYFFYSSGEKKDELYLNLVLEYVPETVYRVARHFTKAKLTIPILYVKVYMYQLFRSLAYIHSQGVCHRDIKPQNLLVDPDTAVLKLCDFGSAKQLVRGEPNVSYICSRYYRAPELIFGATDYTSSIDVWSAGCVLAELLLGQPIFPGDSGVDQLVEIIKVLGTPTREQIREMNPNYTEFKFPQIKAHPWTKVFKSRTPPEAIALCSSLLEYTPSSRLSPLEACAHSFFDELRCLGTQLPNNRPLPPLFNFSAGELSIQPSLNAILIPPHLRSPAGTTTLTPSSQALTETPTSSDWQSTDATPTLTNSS
Efflux pump inh = antifungal efflux pump inhibition, Nile Red retention | S. cerevisiae Candida pump triplex | inhibition, % at 10 µM | actives 0.44% (n = 330,000) | AID 485275;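 active means plate passing quality check with inhibition over a set limit, or well fluorescence over plate mean plus 4 SD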;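 further: Nile Red retained in pooled yeast measured as flow cytometry median fluorescence; 0% = buffer negative control and 100% = Enniatin B positive control; higher means more Nile Red kept so more efflux inhibition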
PolyA inhibitor = inhibitors of polyadenylation in S. cerevisiae | actives 0.02% (n = 300,000) | activity score, % at 12 µM | AID 1875 | S. cerevisiae SKY197-pL101 polyadenylation reporter, beta-gal luminescence; efflux-impaired pdr1/pdr3 knockout yeast; score 100 = 6 SD above DMSO;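 active means lowest replicate activity score at least 50, where 100 means six control SD above control mean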;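 further: yeast exposed to compound for 9 h at 30 °C; higher score means more reporter readthrough which indicates perturbed polyadenylation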
STK33 inh = human STK33 kinase inhibition | Q9BYT3 | purified STK33, MBP phosphorylation, ADP-Glo luminescence | inhibition, % at 10 µM | actives 0.073% (n = 320,000);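 active means inhibition at or above 25%, using the most active replicate where run in duplicate; inactive means inhibition below 25%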
GSK3B inh = inhibitors of human GSK3beta kinase. actives 0.038% (n = 300,000). AID 2097. GST-GSK3beta kinase, ADP-Glo luminescence, 60 min; active compounds read low. P49841. activity score (negative = inhibition), % at 10 µM;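 active means more than half of replicate wells score below -50%, meaning over 50% inhibition versus plate controls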;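 further: 0% = median DMSO wells and -100% = median GW8510 positive control wells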
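Test system – GST-tagged human GSK3beta kinase, cell-free · Incubation – 60 min enzyme reaction, room temperature · Signal – ADP-Glo luminescence · Also added – peptide substrate and ATP at 25 µM · Controls – DMSO neutral wells and GW8510 at 20 µM as positive · Buffer or medium – Tris/MgCl2 kinase buffer · Measure – Luminescence-derived activity versus plate DMSO and GW8510 wells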
Cmpd fluor yeast = compound fluorescence in yeast efflux pump counter-screen | AID 588517 | shares compounds with Efflux pump inh | actives 4% (n = 1,700) | S. cerevisiae AD/pABC3, flow cytometry | fluorescence ratio to DMSO, % at 10 µM;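 active means fluorescence ratio to DMSO above its plate's cutoff, the plate mean ratio plus 5 SD, cut at about 210% in these data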;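 further: unstained yeast with no Nile Red so the signal is compound autofluorescence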
CaMdr1 efflux inh = Candida Mdr1 efflux pump inhibition; inhibition, % at 10 µM; S. cerevisiae AD/CaMDR1, Nile Red efflux, flow cytometry; actives 1% (n = 1,700); shares compounds with Efflux pump inh; in the data active means inhibition above about 26%;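 further: 0% = DMSO vehicle and 100% = reference inhibitor; higher means more Nile Red retained so more efflux inhibition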
Cdr2 pump inh = inhibitors of Candida albicans Cdr2 efflux pump. shares compounds with Efflux pump inh. S. cerevisiae AD/CaCDR2, Nile Red retention, flow cytometry. Nile Red retention ratio vs DMSO, % at 10 µM. actives 4% (n = 1,700); in the data active means Nile Red retention ratio vs DMSO above about 190%;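 further: higher ratio means more blocking of Cdr2 efflux of the dye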
Cdr1 pump inh = blocks the Candida albicans Cdr1 efflux pump in yeast. actives 1% (n = 1,700). S. cerevisiae AD/CaCDR1, Nile Red efflux, flow cytometry. shares compounds with Efflux pump inh. inhibition, % at 10 µM. AID 588522;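 active means inhibition above the screen-wide mean plus twice its standard deviation, cut at about 32% in these data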
The depositor's hits bear a star.

For O=C(CCl)Nc1cccc(S(=O)(=O)NC2=NCCC2)c1 the results were GSK3A inh 0.0, Efflux pump inh 0.0, PolyA inhibitor inconclusive, STK33 inh -0.3 and GSK3B inh -2.8.
For Cc1cc(=O)oc2cc(OC(C)C)ccc12 the results were GSK3A inh 4.1, Efflux pump inh 0.2, PolyA inhibitor 1.3, STK33 inh -0.5 and GSK3B inh 1.7.
`C#CCOCCOCCOCCNc1nc(N2CCN(C(=O)CCCCCCCCCCNC(=O)[C@H](CCCCN)n3cc(C)nn3)CC2)nc(N2CCN(C(=O)CCCCCCCCCCNC(=O)[C@H](CCCN=C(N)N)n3cc(C[C@@H](C)CC)nn3)CC2)n1` gave GSK3A inh 25.5, Efflux pump inh 0.1 and STK33 inh 19.8.
`COc1cccc(NC(=O)c2cc3c(=O)n4ccccc4nc3n(CC(C)C)c2=N)c1` gave GSK3A inh -1.8, Efflux pump inh 1.6*, PolyA inhibitor 6.2, STK33 inh 0.8, GSK3B inh 0.8, Cmpd fluor yeast 98.6, CaMdr1 efflux inh -0.3, Cdr2 pump inh 95.1 and Cdr1 pump inh 0.1.
For Nc1c(Cl)cc(C2=NCCn3nc4ccccc4c32)cc1Cl the results were GSK3A inh 4.0, Efflux pump inh 0.6*, PolyA inhibitor 0.8, STK33 inh 3.8, GSK3B inh 0.2, Cmpd fluor yeast 86.6, CaMdr1 efflux inh 0.8, Cdr2 pump inh 94.1 and Cdr1 pump inh 0.6.
For O=C(C1CCC1)N1CCc2cc(S(=O)(=O)Nc3ccc4c(c3)OCCO4)ccc21 the results were GSK3A inh 0.0, Efflux pump inh -0.1, PolyA inhibitor 5.5, STK33 inh -0.6, GSK3B inh -0.8, Cmpd fluor yeast 111.5, CaMdr1 efflux inh 0.1, Cdr2 pump inh 95.1 and Cdr1 pump inh -0.1.
`COc1ccccc1N1CCN(CC(=O)Nc2ccc(-n3cnnn3)cc2)CC1` gave GSK3A inh 0.6, Efflux pump inh 0.9*, PolyA inhibitor -8.4, STK33 inh 0.1, GSK3B inh -1.2, Cmpd fluor yeast 94.8, CaMdr1 efflux inh -0.2, Cdr2 pump inh 102.9 and Cdr1 pump inh -0.1.
For CCOc1ccc(OCCC(=O)N(CCC(C)C)c2c(N)n(Cc3ccccc3)c(=O)[nH]c2=O)cc1 the results were GSK3A inh -1.6, Efflux pump inh 0.3, PolyA inhibitor 0.8, STK33 inh -0.4 and GSK3B inh 0.5.
`O=c1[nH]c(S)c(/C=C2\C=Nc3ccccc32)s1` gave GSK3A inh 0.4, Efflux pump inh 0.5*, PolyA inhibitor 10.7, STK33 inh 2.2, GSK3B inh -1.6, Cmpd fluor yeast 84.4, CaMdr1 efflux inh 0.0, Cdr2 pump inh 97.5 and Cdr1 pump inh -0.4.
For CCC(C)c1ccc(NC(=O)CN(C)CC(=O)Nc2cccc(OC)c2)cc1 (stereo not drawn) the results were GSK3A inh -0.1, Efflux pump inh 0.1, PolyA inhibitor 4.1, STK33 inh -1.5 and GSK3B inh 2.0.
For Cc1c(/C=N/O)c2ccccn2c1C(=O)c1ccc(F)cc1 the results were GSK3A inh 4.8, Efflux pump inh 1.7*, PolyA inhibitor inconclusive, STK33 inh 1.0, GSK3B inh -1.5, Cmpd fluor yeast 96.2, CaMdr1 efflux inh -0.3, Cdr2 pump inh 96.3 and Cdr1 pump inh -0.1.
For Cc1sc2ncnc(SCC(=O)NC(C)C(C)C)c2c1C (stereo not drawn) the results were GSK3A inh 4.0, Efflux pump inh 0.8*, PolyA inhibitor -4.7, STK33 inh 5.6, GSK3B inh 2.4, Cmpd fluor yeast 109.0, CaMdr1 efflux inh -0.1, Cdr2 pump inh 112.3 and Cdr1 pump inh 0.1.
Screening COc1ccc(C(=O)NCC(=O)OCC(=O)N2CCc3ccccc32)cc1 returned GSK3A inh 0.3, Efflux pump inh 0.0, PolyA inhibitor 0.8, STK33 inh 0.3 and GSK3B inh -3.4.
Screening Cc1cc(C(F)(F)F)cc(NNC(=O)NC(=O)c2ccc(Cl)cc2)n1 returned GSK3A inh -1.4, Efflux pump inh 1.3*, PolyA inhibitor 4.9, STK33 inh 0.6, GSK3B inh -2.8, Cmpd fluor yeast 102.2, CaMdr1 efflux inh -0.4, Cdr2 pump inh 106.3 and Cdr1 pump inh 0.1.
For COc1cccc(-c2sc3ccccc3c2-c2ccc(OCCN3CCCCC3)cc2)c1 the results were GSK3A inh -0.9, Efflux pump inh 0.0 and STK33 inh -0.8.
Cc1ccc(CNC(=O)CCCn2nc(C)n3ccnc3c2=O)cc1 was read as GSK3A inh -0.7, Efflux pump inh 0.1, PolyA inhibitor -4.6, STK33 inh -0.2 and GSK3B inh -0.6.
`CC(Oc1ccc([N+](=O)[O-])cc1Cl)C(=O)Nc1ccc(C(N)=O)cc1` (stereo not drawn) gave GSK3A inh 0.0, Efflux pump inh 2.3*, PolyA inhibitor -1.0, STK33 inh -1.1, GSK3B inh 2.9, Cmpd fluor yeast 103.4, CaMdr1 efflux inh -0.2, Cdr2 pump inh 90.9 and Cdr1 pump inh -0.1.
Screening CCCCCCCCCCCCCCCC[N+](C)(C)CCN(Cc1ccc(OC)cc1)c1ncccn1 returned GSK3A inh 23.5, Efflux pump inh 2.4*, STK33 inh 43.0*, Cmpd fluor yeast 101.5, CaMdr1 efflux inh 0.1, Cdr2 pump inh 144.1 and Cdr1 pump inh 0.0.
CC(C)c1ccc(NC2CCCN(C(=O)c3ccccc3-c3ncc[nH]3)C2)cc1 (stereo not drawn) was read as GSK3A inh 2.3, Efflux pump inh -0.1, PolyA inhibitor 0.5, STK33 inh -0.4 and GSK3B inh -0.4.
Screening O=C1/C(=C\c2ccccn2)SC(=S)N1Nc1ncc(C(F)(F)F)cc1Cl returned GSK3A inh 1.7, Efflux pump inh -0.1, PolyA inhibitor -7.7, STK33 inh 21.0 and GSK3B inh 3.5.
Screening COc1cc(OC)cc(C(=O)NC2CC3CCC(C2)N3C)c1 (stereo not drawn) returned GSK3A inh -6.8, Efflux pump inh -0.2 and STK33 inh -2.0.
`Nc1ncc2c(n1)-c1cc(Cl)ccc1SC2` gave Efflux pump inh 0.6*, PolyA inhibitor -1.8, STK33 inh 4.8, GSK3B inh 0.8, Cmpd fluor yeast 114.3, CaMdr1 efflux inh 0.3, Cdr2 pump inh 112.3 and Cdr1 pump inh 0.0.
For O=C(CN1CCc2ccccc2C1)c1cccs1 the results were GSK3A inh -1.6, Efflux pump inh 0.2, PolyA inhibitor 14.8, STK33 inh 0.5 and GSK3B inh 0.9.
